In ChEMBL document CHEMBL1122081, “2-(Aminomethyl)phenols, a new class of saluretic agents. 4. Effects of oxygen and/or nitrogen substitution” (J Med Chem, 1982) one finds Saluretic potency data, which are given here for 21 compounds.

SMILES strings stand for the structures. A value given as a limit tells only on which side of the number the result lay.

The test system of one data set is Canis familiaris. In words: Saluretic property was estimated by the excretion of Na+ in dog administered intravenously; microequiv of Na+/min at 5 mg/kg iv stat, 250-399. Details: dose 5 mg/kg, route intravenous. Conditions: in vivo. It is filed as ADME, organism-based, Canis lupus familiaris. An outline of the steps:
(§1)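 Dogs of 15-20 kg were given a single stat intravenous dose of 5 mg/kg and Na+ excretion was measured in microequiv/min. The score is the average of two dogs, or three where designated.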
`O=C(NCc1c(O)c(Cl)cc(Cl)c1Cl)C(Cl)(Cl)Cl`: the Saluretic potency was 400 u equiv min-1.

`CN(Cc1c(O)c(Cl)cc(Cl)c1Cl)CC1CCCO1` (centres undefined): the Saluretic potency is reported as 250 u equiv min-1.

The subject of another data set is Rattus norvegicus. Kind of data set: Saluretic property was estimated by the excretion of Na+ in rat administered orally; microequiv of Na+ at 5 mg/kg […]. Conditions: in vivo. The class given is ADME, organism-based. Details: dose 5 mg/kg. An outline of the steps: (§2)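 Rats dosed orally; urinary Na+ excretion (microequiv) scored per dose level. Each score is the geometric mean of three animals per cage, with three cages per dose.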
Regarding `CN(C)S(=O)(=O)Oc1c(I)cc(C(C)(C)C)cc1CN.Cl`, the Saluretic potency is reported as 0.4 u equiv.

With `CCCCNCc1cc(C(C)(C)C)cc(I)c1O.Cl`, the Saluretic potency is 1.4 u equiv.

On to `CC(C)(C)c1cc(I)c(O)c(CNCCN)c1.Cl`, for which the Saluretic potency is 0.3 u equiv.

Turning to `CC(C)(C)c1cc(I)c(OS(=O)(=O)c2ccccc2)c(CN)c1.Cl`, the Saluretic potency is 0.4 u equiv.

Regarding `CN(C)Cc1cc(C(C)(C)C)cc(I)c1O`, the Saluretic potency is recorded as 1.4 u equiv.

`CC(C)(C)c1cc(I)c(O)c(CNS(=O)(=O)O)c1`: the Saluretic potency is recorded as 0.3 u equiv.

Consider `O=C(CCl)NCc1c(O)c(Cl)cc(Cl)c1Cl`, for which the Saluretic potency was 0.3 u equiv.

For the compound `O=C(NCc1c(O)c(Cl)cc(Cl)c1Cl)C(F)(F)F`, the Saluretic potency is listed as 0.4 u equiv.

Regarding `CC(C)(C)c1cc(I)c(OS(=O)(=O)O)c(CN)c1`, the Saluretic potency is 0.5 u equiv.

`CC(C)(C)c1cc(Cl)c(O)c(CN)c1.Cl`: the Saluretic potency is 3.6 u equiv.

In the case of `CC(C)(C)c1cc(I)c(O)c(CN)c1.Cl`, the Saluretic potency is reported as 3.6 u equiv.

The subject of a further data set is Rattus norvegicus. Kind of data set: Saluretic property was estimated by the excretion of Na+ in rat administered orally; microequiv of Na+ at 16.5 mg/kg […]. The class given is ADME, organism-based. Details: dose 16.5 mg/kg. Conditions: in vivo. An outline of the steps: as §2
As to `CN(C)S(=O)(=O)Oc1c(I)cc(C(C)(C)C)cc1CN.Cl`, the Saluretic potency is given as 0.6 u equiv.

Take `CCCCNCc1cc(C(C)(C)C)cc(I)c1O.Cl`: the Saluretic potency is 2.7 u equiv.

On to `CC(C)(C)c1cc(I)c(O)c(CNCCN)c1.Cl`, for which the Saluretic potency is reported as 0.5 u equiv.

`CC(C)(C)c1cc(I)c(OS(=O)(=O)c2ccccc2)c(CN)c1.Cl`: the Saluretic potency is listed as 0.6 u equiv.

Turning to `CC(C)(C)c1cc(I)c2c(c1)CNC(=O)O2`, the Saluretic potency is reported as 0.4 u equiv.

For `CN(C)Cc1cc(C(C)(C)C)cc(I)c1O`, the Saluretic potency is on record as 2.7 u equiv.

For `CC(C)(C)c1cc(I)c(O)c(CNS(=O)(=O)O)c1`, the Saluretic potency was 0.5 u equiv.

With `O=C(CCl)NCc1c(O)c(Cl)cc(Cl)c1Cl`, the Saluretic potency is reported as 0.5 u equiv.

For the compound `O=C(NCc1c(O)c(Cl)cc(Cl)c1Cl)C(F)(F)F`, the Saluretic potency was 0.6 u equiv.

For the compound `CC(C)(C)c1cc(I)c(OS(=O)(=O)O)c(CN)c1`, the Saluretic potency is 1.4 u equiv.

For `CC(C)(C)c1cc(Cl)c(O)c(CN)c1.Cl`, the Saluretic potency is given as 4.2 u equiv.

Take `CC(C)(C)c1cc(I)c(O)c(CN)c1.Cl`: the Saluretic potency is on record as 4.2 u equiv.

Another data set has as its system Canis familiaris. Kind of data set: Saluretic property was estimated by the excretion of Na+ in dog administered intravenously; microequiv of Na+/min at 5 mg/kg iv stat, 0-99. The class given is ADME, organism-based, Canis lupus familiaris. Details: dose 5 mg/kg, route intravenous. The note with it: in vivo. The method, boiled down: as §1
Regarding `CCN(CC)C(=O)COc1c(I)cc(C(C)(C)C)cc1CN.Cl`, the Saluretic potency is listed as 0 u equiv min-1.

On to `CC(C)(C)c1cc(I)c(O)c(CNCCN)c1.Cl`, for which the Saluretic potency is given as 0 u equiv min-1.

For the compound `COc1c(I)cc(C(C)(C)C)cc1CN.Cl`, the Saluretic potency is recorded as 0 u equiv min-1.

Consider `CC(C)(C)c1cc(Cl)c(O)c(C[n+]2ccc(N)cc2)c1.[Cl-]`, for which the Saluretic potency was 0 u equiv min-1.

In the case of `CC(C)(C)c1cc(I)c(O)c(CNC2=NCCN2)c1`, the Saluretic potency is on record as 0 u equiv min-1.

Take `COc1c(I)cc(C(C)(C)C)cc1C[N+](C)(C)C.[I-]`: the Saluretic potency is listed as 0 u equiv min-1.

On to `CC(C)(C)c1cc(I)c(O)c(C[N+](C)(C)C)c1.[I-]`, for which the Saluretic potency was 0 u equiv min-1.

For the compound `CN(C)Cc1cc(C(C)(C)C)cc(I)c1O`, the Saluretic potency is listed as 0 u equiv min-1.

As to `CC(C)(C)c1cc(Cl)c(O)c(C[n+]2ccccc2)c1.[Cl-]`, the Saluretic potency is 0 u equiv min-1.

As to `O=C(CCl)NCc1c(O)c(Cl)cc(Cl)c1Cl`, the Saluretic potency is given as 0 u equiv min-1.

In another data set the test system is Rattus norvegicus. Kind of data set: Saluretic property was estimated by the excretion of Na+ in rat administered orally; microequiv of Na+ at 1 mg/kg […]. Conditions: in vivo. Details: dose 1 mg/kg. It is filed as ADME, organism-based. An outline of the steps: as §2
For the compound `CC(C)(C)c1cc(Cl)c(O)c(CN)c1.Cl`, the Saluretic potency is recorded as 2.1 u equiv.

For the compound `CC(C)(C)c1cc(I)c(O)c(CN)c1.Cl`, the Saluretic potency is listed as 2.1 u equiv.

For the next data set, the system named is Canis familiaris. Kind of data set: Saluretic property was estimated by the excretion of Na+ in dog administered intravenously; microequiv of Na+/min at 5 mg/kg iv stat, 600-799. It is filed as ADME, organism-based, Canis lupus familiaris. Details: dose 5 mg/kg, route intravenous. Conditions: in vivo. The method, boiled down:
as §1
For `CCCCNCc1cc(C(C)(C)C)cc(I)c1O.Cl`, the Saluretic potency was 600 u equiv min-1.

For the next data set, the system named is Canis familiaris. Kind of data set: Saluretic property was estimated by the excretion of Na+ in dog administered intravenously; microequiv of Na+/min at 5 mg/kg iv stat, >900. The class given is ADME, organism-based, Canis lupus familiaris. Details: dose 5 mg/kg, route intravenous. Conditions: in vivo. An outline of the steps: as §1
On to `CC(C)(C)c1cc(Cl)c(O)c(CN)c1.Cl`, for which the Saluretic potency was more than 900 u equiv min-1.

Take `CC(C)(C)c1cc(I)c(O)c(CN)c1.Cl`: the Saluretic potency is more than 900 u equiv min-1.

A further data set is filed under the species Rattus norvegicus. Kind of data set: Saluretic property (excretion of Na+ in rat). Conditions: in vivo. It is filed as ADME, organism-based. An outline of the steps: as §2
The compound `CN(C)S(=O)(=O)Oc1c(I)cc(C(C)(C)C)cc1CN.Cl` showed a Saluretic potency of 2.4 u equiv.

On to `CCN(CC)C(=O)COc1c(I)cc(C(C)(C)C)cc1CN.Cl`, for which the Saluretic potency is less than 0.3 u equiv.

In the case of `CC(C)(C)c1cc(I)c(O)c(CNCCN)c1.Cl`, the Saluretic potency is 1.5 u equiv.

In turn, `CC(C)(C)c1cc(I)c(OS(=O)(=O)c2ccccc2)c(CN)c1.Cl` came in with a Saluretic potency of 2.4 u equiv.

`COc1c(I)cc(C(C)(C)C)cc1CN.Cl` displayed a Saluretic potency of less than 0.3 u equiv.

`CC(C)(C)c1cc(I)c(O)c(CNC2=NCCN2)c1` registered a Saluretic potency of less than 0.3 u equiv.

As to `CC(C)(C)c1cc(I)c2c(c1)CNC(=O)O2`, the Saluretic potency is on record as 0.9 u equiv.

The compound `CC(C)(C)c1cc(I)c(O)c(C[N+](C)(C)C)c1.[I-]` came in with a Saluretic potency of less than 0.3 u equiv.

With `CC(C)(C)c1cc(Cl)c(O)c(C[n+]2ccccc2)c1.[Cl-]`, the Saluretic potency is less than 0.3 u equiv.

The compound `CC(C)(C)c1cc(I)c(O)c(CNS(=O)(=O)O)c1` returned a Saluretic potency of 1.5 u equiv.

Compound `O=C(CCl)NCc1c(O)c(Cl)cc(Cl)c1Cl` showed a Saluretic potency of 1.5 u equiv.

In the case of `O=C(NCc1c(O)c(Cl)cc(Cl)c1Cl)C(F)(F)F`, the Saluretic potency was found to be 2.4 u equiv.

As to `CC(C)(C)c1cc(I)c(OS(=O)(=O)O)c(CN)c1`, the Saluretic potency is 2.9 u equiv.

Turning to `O=C(NCc1c(O)c(Cl)cc(Cl)c1Cl)C(Cl)(Cl)Cl`, the Saluretic potency was less than 0.3 u equiv.

`CN(Cc1c(O)c(Cl)cc(Cl)c1Cl)CC1CCCO1` (centres undefined) gave a Saluretic potency of less than 0.3 u equiv.

The subject of a further data set is Rattus norvegicus. Kind of data set: Saluretic property (excretion of Na+ in rat after PO dosing). Conditions: in vivo. The class given is ADME, organism-based. An outline of the steps:
as §2
Regarding `CN(C)S(=O)(=O)Oc1c(I)cc(C(C)(C)C)cc1CN.Cl`, the Saluretic potency is recorded as 1.8 u equiv.

The compound `CCN(CC)C(=O)COc1c(I)cc(C(C)(C)C)cc1CN.Cl` displayed a Saluretic potency of less than 0.2 u equiv.

Turning to `CCCCNCc1cc(C(C)(C)C)cc(I)c1O.Cl`, the Saluretic potency was determined as 3.3 u equiv.

In turn, `CC(C)(C)c1cc(I)c(O)c(CNCCN)c1.Cl` came in with a Saluretic potency of 1.2 u equiv.

Compound `CC(C)(C)c1cc(I)c(OS(=O)(=O)c2ccccc2)c(CN)c1.Cl` yielded a Saluretic potency of 1.8 u equiv.

Take `COc1c(I)cc(C(C)(C)C)cc1CN.Cl`: the Saluretic potency is less than 0.2 u equiv.

As to `CC(C)(C)c1cc(I)c(O)c(CNC2=NCCN2)c1`, the Saluretic potency is given as less than 0.2 u equiv.

As for `CC(C)(C)c1cc(I)c2c(c1)CNC(=O)O2`, the Saluretic potency stood at 0.7 u equiv.

`CC(C)(C)c1cc(I)c(O)c(C[N+](C)(C)C)c1.[I-]`: the Saluretic potency amounted to 0.2 u equiv.

Consider `CN(C)Cc1cc(C(C)(C)C)cc(I)c1O`, for which the Saluretic potency was found to be 3.3 u equiv.

`CC(C)(C)c1cc(Cl)c(O)c(C[n+]2ccccc2)c1.[Cl-]`: the Saluretic potency was less than 0.2 u equiv.

In turn, `CC(C)(C)c1cc(I)c(O)c(CNS(=O)(=O)O)c1` returned a Saluretic potency of 1.2 u equiv.

Turning to `O=C(CCl)NCc1c(O)c(Cl)cc(Cl)c1Cl`, the Saluretic potency amounted to 1.2 u equiv.

Regarding `O=C(NCc1c(O)c(Cl)cc(Cl)c1Cl)C(F)(F)F`, the Saluretic potency is given as 1.8 u equiv.

Consider `CC(C)(C)c1cc(I)c(OS(=O)(=O)O)c(CN)c1`, for which the Saluretic potency amounted to 2.4 u equiv.

`O=C(NCc1c(O)c(Cl)cc(Cl)c1Cl)C(Cl)(Cl)Cl` returned a Saluretic potency of less than 0.2 u equiv.

`CC(C)(C)c1cc(Cl)c(O)c(CN)c1.Cl` showed a Saluretic potency of 3.9 u equiv.

Take `CC(C)(C)c1cc(I)c(O)c(CN)c1.Cl`: the Saluretic potency was determined as 3.9 u equiv.

As to `CN(Cc1c(O)c(Cl)cc(Cl)c1Cl)CC1CCCO1` (centres undefined), the Saluretic potency is recorded as less than 0.2 u equiv.
